# NadD block: NadD (S. aureus) enzyme inhibition; purified NadD enzyme, colorimetric absorbance read-out; inhibition, % at 20 µM; actives 0.78% (n = 360,000); in the data active means inhibition above about 26%
# GRK2 aptamer HTS: blocks RNA aptamer binding to human GRK2 | P25098 | bead flow cytometry, FAM-aptamer displacement from GRK2 | inhibition of aptamer binding, % at 10 µM | actives 0.59% (n = 330,000);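 active means inhibition of aptamer binding above 40%, roughly 3 SD of noise, on plates passing a quality check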;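 further: median bead fluorescence of bound FAM aptamer so fluorescent compounds give negative values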
# SENP1 FRET inh: SENP1 (human) catalytic domain inhibition; actives 0.21% (n = 360,000); recombinant SENP1 catalytic domain, CyPet-SUMO1-YPet FRET cleavage; inhibition, % at 10 µM; AID 624204;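 active means inhibition at least 30% at 10 µM, raw YFP signal under a set limit, fluorescence ratio 0.5 to 1.5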;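 further: 0% = enzyme with DMSO and 100% = no enzyme wells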
# Target sequence (Q9P0U3 419-644 limits assumed): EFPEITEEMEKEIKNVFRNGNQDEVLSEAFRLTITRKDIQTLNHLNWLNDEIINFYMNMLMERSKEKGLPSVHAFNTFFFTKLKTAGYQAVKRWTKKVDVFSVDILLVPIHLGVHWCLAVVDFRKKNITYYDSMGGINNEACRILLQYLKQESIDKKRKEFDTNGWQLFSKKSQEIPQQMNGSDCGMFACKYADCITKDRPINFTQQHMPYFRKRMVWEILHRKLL
#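 Test system: recombinant human SENP1 catalytic domain, His6-tagged / Medium: pH 8 Tris buffer with EDTA, NaCl, BME, BSA, NP40, catalase / Also added: SUMO1 FRET substrate flanked by Cypet and Ypet, 25 nM / Times: 50 min reaction at room temperature / Signal: FRET, CFP and YFP emission / Control set: no-enzyme low control and enzyme-plus-DMSO high control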
# B2AR ag: activates human beta-2 adrenergic receptor causing internalization; P07550; Am2.2-beta2AR cells, FAP receptor internalization, flow cytometry; response, % (test concentration not listed); actives 0.43% (n = 340,000); AID 504454;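 active means response above a set limit, near 3 SD of response in nonfluorescent compounds, cut at about 42% in these data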
# ABHD5-PLIN5 inh: blocks binding of human ABHD5 to perilipin-5; Split G. princeps luciferase complementation, luminescence, 4 h; AID 602281; inhibition, % at 4 µM; Q00G26+Q8WTS1; actives 0.78% (n = 360,000);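 active means inhibition above the mean inhibition across every tested compound plus 3 SD, cut at about 22% in these data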;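 further: 0% = DMSO only wells and the 100% control is not disclosed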
# NadD conf: confirmation of Staphylococcus aureus NadD inhibitors; shares compounds with NadD block; purified S. aureus NadD, colorimetric enzyme assay; inhibition, % at 20 µM; actives 13% (n = 2,000); AID 624309; in the data active means inhibition mostly above about 42%, no sharp cut-off; inactive means mostly below about 42%
# * marks the source's active call; other numbers are inactive results; nt = no result given. A selection: hits, their analogues and other compounds. The true share with any hit is near 2.5%.
SMILES,NadD block,GRK2 aptamer HTS,SENP1 FRET inh,B2AR ag,ABHD5-PLIN5 inh,NadD conf
CCCn1c(C2CCCN2c2nc(-c3cccc(Br)c3)cs2)nc2cc(Cl)c(Cl)cc21 (stereo not drawn),36*,0,-5,0,-4,30
CCCN(CCC)S(=O)(=O)c1ccc(C(=O)NNc2nc(-c3ccccc3)c3cc(Br)ccc3n2)cc1,36*,2,0,-1,-5,3
COc1ccc(C2=C(C=Nc3c(C)n(C)n(-c4ccccc4)c3=O)C(c3ccccc3C)c3ccccc3O2)cc1OC (stereo not drawn),34*,0,1,11,-5,12
Nc1c(C(=O)O)sc2nc(-c3ccc(F)cc3)cc(-c3ccccc3)c12,37*,0,-34,-9,-3,29
CCOC(=O)C1=C(CSc2nc(-c3ccccc3)ccc2C#N)OC(N)=C(C#N)C1c1cccnc1 (stereo not drawn),40*,0,-17,-50,5,8
C/C(=C\c1ccc(N)cc1)c1nc2ccccc2[nH]1,-8,0,-1,1,-2,nt
Cc1cccc2sc(NC(=O)C3CCN(S(=O)(=O)c4cc([N+](=O)[O-])ccc4Cl)CC3)nc12,46*,0,0,-8,8,6
COc1ccc2nc(NC(=O)C3CCN(S(=O)(=O)c4cccc5nsnc45)CC3)sc2c1,41*,2,-6,24,6,19
Cc1cccc(N=C2NN=C(c3c(C)[nH]c4ccccc34)CS2)c1,36*,9,2,-2,-7,21
CCCNC(=O)Cn1c(=O)/c(=C/c2ccc(-c3cccc([N+](=O)[O-])c3)o2)s/c1=C\C(=O)C(C)(C)C,18,nt,-30,-11,4,nt
C/C=C\C=C/C(=O)Nc1cccc(C2=NOC3(C2)C[C@@H](C(N)=O)N(C(=O)COc2ccc(Cl)cc2)C3)c1 (stereo partly drawn),38*,0,-6,4,0,62*
Cc1cc(O)c(C(=O)/C=C/c2cccc([N+](=O)[O-])c2)c(=O)o1,35*,0,-3,11,-1,5
COc1ccc(Cl)cc1N(CC(=O)N/N=C/c1ccc(OC(C)C)cc1)S(=O)(=O)c1ccc(C)c([N+](=O)[O-])c1,31*,0,0,-18,3,15
N#Cc1c(NC2CCCCC2)nc(-c2ccco2)c2c1CCCC2,38*,0,-24,8,20,10
CCN(CC(=O)Nc1ccc(NC(C)=O)cc1)C(=O)C1CCN(C(=O)c2ccccc2C)CC1,-5,nt,-1,-5,-13,nt
Cc1ccc(C2CC(=O)N3CN(c4ccc(Br)cc4)CSC3=C2C#N)o1 (stereo not drawn),43*,1,-34,-1,-5,-4
COc1ccccc1NC(=O)COC(=O)/C=C/c1ccc(OC)c(OC)c1,2,1,2,8,-7,nt
O=S1(=O)CC(N2CCN(CC3CC3)CC2)CN1CCc1ccccc1 (stereo not drawn),-6,nt,-1,nt,4,nt
CCOc1ccc(NC(=O)CN(C)C(=O)c2ccc(COc3ccccc3)o2)cc1OCC,-3,1,2,-16,10,nt
O=C(Nc1ccc2oc(=O)ccc2c1)c1ccc(-c2ccc(Cl)cc2)o1,25,0,-7,36,10,nt
NS(=O)(=O)c1cccc(NC(=O)CN2CCc3ccccc32)c1,38*,3,-18,-7,4,-4
COC(=O)C=C1CCC2C3CC(F)C4(O)CC(=O)CCC4(C)C3C(=O)CC12C (stereo not drawn),-3,nt,1,0,-6,nt
CCc1cc(C(=O)Nc2nc(-c3ccccn3)cs2)sc1C,33*,0,11,-1,4,9
CCC(C)c1ccc(C2C3=C(Nc4nc(N)[nH]c(=O)c42)c2ccccc2C3=O)cc1 (stereo not drawn),37*,1,2,-1,12,11
O=S(=O)(Nc1cccc(-c2ccc(N3CCCCCC3)nn2)c1)c1ccc(C(F)(F)F)cc1,36*,3,-4,0,-11,23
SMILES,NadD block,GRK2 aptamer HTS,SENP1 FRET inh,B2AR ag,ABHD5-PLIN5 inh,NadD conf
O=C(Nc1cc(S(=O)(=O)N2CCOCC2)ccc1Cl)c1cc([N+](=O)[O-])ccc1Cl,-1,3,-1,-4,15,nt
CCOc1ccc(C=NNc2ccc(S(=O)(=O)Nc3ccccc3C(=O)O)cc2[N+](=O)[O-])cc1,34*,2,6,2,5,76*
O=S(=O)(Nc1cccc(-c2ccc(N3CCCCCC3)nn2)c1)c1cccc(F)c1,31*,1,-1,12,-4,21
O=C(N/N=C/c1cccc(F)c1)c1cc(-c2ccco2)nc2ccccc12,52*,43*,-3,-1,-1,81*
Cc1cccc(CN2CCN(CC(C)C)C(CCO)C2)n1 (stereo not drawn),-4,1,-3,6,0,nt
COCc1cc(=O)n2[nH]c(-c3ccsc3-n3c(C)ccc3C)cc2n1,56*,6,-7,7,6,43*
Cc1cc(C)nc(SCc2nnc(SCC(=O)Nc3nc(-c4ccccc4)cs3)n2C)n1,10,0,0,-4,2,nt
COCCNC(=S)Nc1ccc(N2CCOCC2)c(S(=O)(=O)Nc2ccc(Cl)cc2)c1,-1,nt,3,nt,-4,nt
O=C(CSc1nc2c(cnn2-c2ccc(F)cc2)c(=O)[nH]1)N1N=C(c2cccs2)CC1c1ccc(F)cc1 (stereo not drawn),54*,nt,-3,nt,-4,1
O=C(N/N=C/c1coc2ccccc2c1=O)c1cn(-c2ccccc2)nc1-c1ccccc1,36*,0,1,57*,3,20
COc1cc(N2CCCC2)c(OC)cc1/C=C(/C#N)c1cccc(F)c1,11,0,-26,-528,-1,nt
Cc1cc2nc(/C=C/c3nc4cc(C)c(C)cc4[nH]3)[nH]c2cc1C,31*,0,-21,7,-9,-17
CCN1CCN(Cc2ccc(NC(=O)c3ccc(C)c(NC(=O)c4cc(-c5ccc(Br)cc5)n[nH]4)c3)cc2C(F)(F)F)CC1,32*,0,4,18,4,-9
CC(=O)c1cccc(NC(=O)c2cc(S(=O)(=O)N3CCOCC3)cs2)c1,-6,0,-1,-2,-1,nt
CCc1ccc(NC(=O)C(C)Sc2nc(-c3ccco3)c(C#N)c(=O)[nH]2)cc1 (stereo not drawn),4,2,-11,2,-1,nt
Cc1ccc2[nH]c3c(=O)n(CC(=O)NCCCN(C)Cc4ccccc4)ncc3c2c1,2,0,1,6,2,nt

# Screening results from PubChem BioAssay.
